# Screens deposited in PubChem BioAssay by The Scripps Research Institute Molecular Screening Center.
# Rows were chosen to be rich in hits. Some 2.3% of all compounds tested hit in one or more screens of this group.
# TAAR1 agonist: human TAAR1 agonism; AID 624467; activation, % at 3 µM; Q96RJ0; 0.99% of 360,000 active; CHO RD-HGA16 TAAR1, Fluo-8 calcium fluorescence; vehicle wells 0%, saturating PEA agonist 100%;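 active means activation above the mean activation of all test compounds in the run plus 3 SD, cut at about 38% in these data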
#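 System: CHO RD-HGA16 cells carrying human TAAR1 plus Gα16; Incubation: 17-24 h seeding, 75 min 37 °C dye, 30 min RT; Measured by: Fluo-8 fluorescence, 5 s baseline then 140 s kinetic read; Control set: DMSO and PEA EC100; Replication: single well for each compound.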
# TAAR1 antag: human TAAR1 antagonism | Q96RJ0 | CHO RD-HGA16 TAAR1, Fluo-8 calcium fluorescence, antagonist | inhibition, % at 3 µM | 1.5% of 360,000 active;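 active means inhibition above a per-plate cutoff, the mean inhibition of test compounds on that plate plus 3 SD, cut at about 49% in these data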;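 further: 0% = DMSO plus EC80 beta-PEA response and 100% = DMSO alone without agonist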
#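 Test system: RD-HGA16 CHO cells with stable hTAAR1 and Gα16 / Probe or stimulus: EC80 β-phenethylamine stimulus / Times: seeding 17-24 h prior, 75-min 37 °C, 30-min RT dye loading / Detection: Fluo-8 calcium-sensitive fluorescence / Read-out basis: % inhibition scaled between DMSO and EC80 PEA controls / Repeats: singlicate, one well per test compound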
# OXTR ag: human OXTR agonism. P30559. CHO-OTR cells, Fluo-8 calcium fluorescence; normalized: DMSO 0%, oxytocin 100%. activation, % at 3 µM. 0.32% of 320,000 active. AID 2435;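 active means activation above the mean of all tested compounds plus 3 SD, cutoff set per screening run, cut at about 20% in these data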;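 further: peak over basal fluorescence ratio from a 100 s FLIPR kinetic read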
# V1aR counter: V1a receptor agonism, counter-screen for OXTR agonists | CHO-V1R cells, Fluo-8 calcium fluorescence, agonist mode; 0% DMSO, 100% 3 nM vasopressin | activation, % at 3 µM | 0.25% of 320,000 active | AID 2797;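 active means activation above the mean activation of all tested compounds plus 3 SD, per screening run, cut at about 20% in these data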;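 further: signal is peak over basal fluorescence ratio across a 100 second FLIPR read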
# Target sequence (P37288 whole entry, looked up): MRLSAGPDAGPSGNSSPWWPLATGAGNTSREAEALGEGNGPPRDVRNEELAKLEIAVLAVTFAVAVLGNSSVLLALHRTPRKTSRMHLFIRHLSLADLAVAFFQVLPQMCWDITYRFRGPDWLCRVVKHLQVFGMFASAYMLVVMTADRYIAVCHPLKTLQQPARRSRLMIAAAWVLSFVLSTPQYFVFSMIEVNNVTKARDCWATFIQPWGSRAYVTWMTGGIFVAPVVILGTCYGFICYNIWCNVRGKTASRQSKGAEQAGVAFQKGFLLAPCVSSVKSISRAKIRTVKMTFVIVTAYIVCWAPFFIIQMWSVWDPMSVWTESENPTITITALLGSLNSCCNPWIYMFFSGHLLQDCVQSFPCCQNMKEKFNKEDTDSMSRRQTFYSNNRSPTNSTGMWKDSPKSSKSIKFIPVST
# OXTR potentiate: human OXTR potentiation; P30559; CHO-OTR cells, Fluo-8 calcium fluorescence, potentiator mode; 0% = oxytocin EC15, 100% = EC100; activation, % at 3 µM; 0.061% of 320,000 active; AID 2445;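 active means activation above that plate's cutoff, the mean activation of tested compounds plus 3 SD, cut at about 6.6% in these data, passing the limit was not always enough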;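 further: 100% uses oxytocin at 75 nM as the full agonist control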
#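 Assay system: CHO cell line stably expressing human OTR. Reagent: EC15 oxytocin agonist. Dosing: single dose, 3.0 µM nominal final compound concentration. Timing: compound 6 min at room temperature before oxytocin, 100 s read. Signal: kinetic Fluo-8 calcium fluorescence. Controls: oxytocin EC15 low and EC100 high.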
# TAAR1 nonsel count: counter-screen for TAAR1 antagonists: nonselective antagonists. shares compounds with TAAR1 antag. counterscreen cell line, calcium fluorescence, antagonist mode. inhibition, % at 3 µM. 77% of 2,400 active. AID 651780; in the data active means inhibition above about 22%;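 further: CHO-Ga16 host cells stimulated with ATP at an EC80 level; 0% = agonist EC80 plus vehicle and 100% = vehicle without agonist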
# TAAR1 antag conf: confirmation of human TAAR1 antagonists | 40% of 2,400 active | inhibition, % at 3 µM | shares compounds with TAAR1 antag | AID 651785 | TAAR1-expressing cells, fluorescence antagonist read-out; in the data active means inhibition above about 49%;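 further: CHO-Ga16 host cells challenged with agonist PEA near its EC80; 0% = agonist at EC80 plus vehicle and 100% = vehicle with no agonist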
# Ga16 nonsel ag: nonselective Ga16 agonist in TAAR1 antagonist counter-screen; shares compounds with TAAR1 antag; Ga16-expressing cells, calcium fluorescence, agonist counterscreen; activation, % at 3 µM; 18% of 2,400 active; AID 651953; in the data active means activation above about 12%;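 further: 0% = vehicle wells and 100% = saturating stimulus response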
# TAAR1 ag counter: counter-screen for human TAAR1 antagonists: TAAR1 agonists; 2% of 2,400 active; shares compounds with TAAR1 antag; activation, % at 3 µM; hTAAR1 cell line, fluorescence activation, agonist mode; in the data active means activation above about 37%;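 further: CHO cells stably expressing TAAR1 with calcium dye readout; 0% = DMSO vehicle and 100% = full agonist response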
# Starred values were filed as active, the others as inactive; / = not tested or not shown.
SMILES,TAAR1 agonist,TAAR1 antag,OXTR ag,V1aR counter,OXTR potentiate,TAAR1 nonsel count,TAAR1 antag conf,Ga16 nonsel ag,TAAR1 ag counter
CN(C)c1ccc(C(=O)/C=C/c2cccnc2)cc1,0,-4,-1,-1,-1,/,/,/,/
CCN(c1ccccc1)S(=O)(=O)c1ccc(C(=O)N(CCCN(C)C)c2nc3cc4c(cc3s2)OCO4)cc1,22,13,9,7,-15,/,/,/,/
CCCCn1c(N)c(N(CC)C(=O)CSCc2ccc(C)cc2)c(=O)[nH]c1=O,1,-6,0,0,-2,/,/,/,/
CN(C)c1ccc2c3c(cccc13)C(=O)N(c1ccccc1)C2=O,/,/,2,5,-17,/,/,/,/
O=C1[C@@H]2[C@@H]3C[C@@H]([C@H]4ON=C(c5ccc(Cl)cc5Cl)[C@@H]34)[C@@H]2C(=O)N1C1CCCCC1,1,-36,0,0,0,/,/,/,/
CCOC(=O)C1CCCN(c2c(C(=O)c3ccccc3)cnc3ccc(OC)cc23)C1 (stereo not given),11,86*,-2,-1,-1,2,66*,5,34
Nc1nc(-c2ccccc2)cn1N,11,7,0,0,-12,/,/,/,/
Cn1c(N)c(C(=O)COC(=O)C2(c3cccc(F)c3)CCCC2)c(=O)n(C)c1=O,16,63*,2,4,-20,32*,51*,8,13
CC1(C)N=C(SCC(=O)Nc2ccc(Cl)cc2)C(c2ccc(Cl)cc2)=N1,7,68*,-1,2,-13,27*,48,5,-1
COC(=O)C1C(=O)/C(=C/N(C)C)C(=O)CC1(C)C (stereo not given),1,13,1,1,-4,/,/,/,/
COc1ccccc1-c1cc(NC(C)=O)c2ncc(-c3ccccc3)n2c1,4,56*,/,/,/,24*,41,21*,37
COc1ccc(C(c2nnnn2C2CCCC2)N2CCN(C(=O)c3ccco3)CC2)cc1OC (stereo not given),2,8,1,2,4,/,/,/,/
Cc1cccc2sc(N(CCCN(C)C)C(=O)c3ccc(Cl)s3)nc12,11,-18,4,0,-2,/,/,/,/
Cc1onc(-c2ccccc2Cl)c1C(=O)Nc1cccc(-c2nc3ncccn3c2C)c1,17,107*,0,0,-3,16,19,6,12
CC1(C)C(=O)Nc2ccccc2N1C(=O)COC(=O)c1cccc(O)c1,14,31,2,0,-7,/,/,/,/
CCC(C)[C@H](NC(=O)NCc1ccccc1)C(=O)O (stereo not given in full),3,8,0,0,-8,/,/,/,/
CC(=O)c1ccc2c(c1)OCCOCCOCCO2,5,-27,1,0,0,/,/,/,/
O=C(COc1ccc(/C=N/NC(=O)c2ccncc2)cc1)Nc1cccc([N+](=O)[O-])c1,5,15,0,2,-12,/,/,/,/
COc1ccc(SCC(=O)c2cc(C)c(OC(=S)N(C)C)c(C)c2)cc1,8,74*,1,1,-15,31*,46,4,5
COc1cc(/C=C2\SC(=S)N(CC(=O)O)C2=O)ccc1OS(=O)(=O)c1ccc(C)cc1,2,-5,0,1,-9,/,/,/,/
O=C(Nc1ccc(Cl)c(S(=O)(=O)N2CCOCC2)c1)c1ccc(Cl)nc1,24,67*,/,/,/,32*,52*,12*,15
COc1cccc(-c2csc(N3CCN(C(=O)Nc4ccc(F)cc4)CC3)n2)c1,11,79*,4,5,-18,55*,64*,11,6
O=C(COC(=O)c1ccc(O)cc1O)Nc1cc(-c2ccccc2)nn1-c1ccccc1,12,72*,3,3,-18,35*,38,9,11
Cc1[nH]c2ccccc2c1C(=O)COC(=O)Cn1c(C(F)(F)F)nc2ccccc21,15,64*,10,8,-10,37*,54*,13*,24
O=C(COc1ccc(/C=N/NC(=O)c2ccccc2O)cc1)Nc1ccc([N+](=O)[O-])cc1,10,63*,0,1,-3,29*,45,10,8
SMILES,TAAR1 agonist,TAAR1 antag,OXTR ag,V1aR counter,OXTR potentiate,TAAR1 nonsel count,TAAR1 antag conf,Ga16 nonsel ag,TAAR1 ag counter
O=C(Nc1cccc(/C=C/c2ccccn2)c1)c1ccc(-n2cncn2)c([N+](=O)[O-])c1,21,73*,1,8,-7,40*,61*,14*,13
CC1(c2nnc(-c3cccc(Cl)c3)o2)CC(c2c(Cl)cccc2Cl)=NO1 (stereo not given),7,64*,-2,0,-3,22*,35,1,1
Cc1cc(C)cc(NC(=O)C2CCN(S(=O)(=O)c3c(C)n[nH]c3C)CC2)c1,2,-11,0,1,-6,/,/,/,/
COc1ccc(S(=O)(=O)N2CCC(C(=O)NCC(c3cccs3)N(C)C)CC2)cc1 (stereo not given),9,-10,0,0,0,/,/,/,/
Cc1c(C(=O)NCc2ccc(Cl)c(Cl)c2)sc(=O)n1Cc1ccc(S(C)(=O)=O)cc1,21,72*,/,/,/,35*,37,14*,13
COc1ccc(NC(=O)CCc2nnc3ccc(N4CCN(c5cccc(OC)c5)CC4)nn23)cc1,9,63*,4,0,-12,23*,39,9,14
Cc1cc(C(=O)NCCc2ccccc2)c2cc(F)ccc2n1,2,0,-1,-1,-29,/,/,/,/
Cc1ccccc1C1c2[nH]c3ccccc3c2C[C@H]2C(=O)N(c3ccccc3C(=O)NCCCN3CCOCC3)C(=O)N12 (stereo not given in full),14,60*,7,3,-7,29*,36,7,6
CC(C)(C#CCN1CCCC1)OCCC#N,7,-12,2,-1,-4,/,/,/,/
CCCCC(=O)Nc1ccc(C(=O)Nc2ccc(S(=O)(=O)N3CCCC3)cc2)cc1,/,/,5,7,-3,12,/,6,/
CC(=O)Nc1ccc(S(=O)(=O)Nc2nccc(C3Cc4ccccc4C(=O)O3)n2)cc1 (stereo not given),0,0,1,2,2,/,/,/,/
Cc1ccccc1Cn1cc(NC(=O)c2cc(-c3ccco3)on2)cn1,3,-24,-1,0,-2,/,/,/,/
COc1ccc2nc(C)cc(SCC(=O)NNC(=O)COc3cccc4ccccc34)c2c1,19,71*,5,3,-12,46*,56*,9,8
